Consider one compound from ChEMBL document CHEMBL3627690, “Scaffold-Hopping and Structure-Based Discovery of Potent, Selective, And Brain Penetrant N-(1H-Pyrazol-3-yl)pyridin-2-amine Inhibitors of Dual Leucine Zipper Kinase (DLK, MAP3K12)” (J Med Chem, 2015).

For series [1], the target named is Cyclin-dependent kinase 1/cyclin B1 (Homo sapiens) (UniProt P06493+P14635). The experiment in a line: Inhibition of CDK1/cyclinB (unknown origin) at 1 uM by FRET method. It counts as protein-complex assay. Summed up:
(§1)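 SelectScreen panel of 58 kinases, each tested at a single 1 µM compound concentration. Read-out was Z′-LYTE FRET of labeled peptide phosphorylation, run by the vendor's protocols, reported as percent inhibition.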

For series [2], the target named is Casein kinase II subunit alpha (Homo sapiens) (UniProt P68400). Kind of series: Inhibition of CK2alpha1 (unknown origin) at 1 uM by FRET method. Summed up:
as §1

In series [3] the target is Mitogen-activated protein kinase kinase kinase 9 (Homo sapiens, UniProt P80192). Kind of series: Inhibition of MLK1 (unknown origin) by FRET method. Summed up: (§2)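 Biochemical IC50 determination from a 10-point dose-response in an enzymatic Z′-LYTE assay. Labeled-peptide phosphorylation was read by FRET under the vendor's protocols.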
Chain of Mitogen-activated protein kinase kinase kinase 9 (P80192 whole entry): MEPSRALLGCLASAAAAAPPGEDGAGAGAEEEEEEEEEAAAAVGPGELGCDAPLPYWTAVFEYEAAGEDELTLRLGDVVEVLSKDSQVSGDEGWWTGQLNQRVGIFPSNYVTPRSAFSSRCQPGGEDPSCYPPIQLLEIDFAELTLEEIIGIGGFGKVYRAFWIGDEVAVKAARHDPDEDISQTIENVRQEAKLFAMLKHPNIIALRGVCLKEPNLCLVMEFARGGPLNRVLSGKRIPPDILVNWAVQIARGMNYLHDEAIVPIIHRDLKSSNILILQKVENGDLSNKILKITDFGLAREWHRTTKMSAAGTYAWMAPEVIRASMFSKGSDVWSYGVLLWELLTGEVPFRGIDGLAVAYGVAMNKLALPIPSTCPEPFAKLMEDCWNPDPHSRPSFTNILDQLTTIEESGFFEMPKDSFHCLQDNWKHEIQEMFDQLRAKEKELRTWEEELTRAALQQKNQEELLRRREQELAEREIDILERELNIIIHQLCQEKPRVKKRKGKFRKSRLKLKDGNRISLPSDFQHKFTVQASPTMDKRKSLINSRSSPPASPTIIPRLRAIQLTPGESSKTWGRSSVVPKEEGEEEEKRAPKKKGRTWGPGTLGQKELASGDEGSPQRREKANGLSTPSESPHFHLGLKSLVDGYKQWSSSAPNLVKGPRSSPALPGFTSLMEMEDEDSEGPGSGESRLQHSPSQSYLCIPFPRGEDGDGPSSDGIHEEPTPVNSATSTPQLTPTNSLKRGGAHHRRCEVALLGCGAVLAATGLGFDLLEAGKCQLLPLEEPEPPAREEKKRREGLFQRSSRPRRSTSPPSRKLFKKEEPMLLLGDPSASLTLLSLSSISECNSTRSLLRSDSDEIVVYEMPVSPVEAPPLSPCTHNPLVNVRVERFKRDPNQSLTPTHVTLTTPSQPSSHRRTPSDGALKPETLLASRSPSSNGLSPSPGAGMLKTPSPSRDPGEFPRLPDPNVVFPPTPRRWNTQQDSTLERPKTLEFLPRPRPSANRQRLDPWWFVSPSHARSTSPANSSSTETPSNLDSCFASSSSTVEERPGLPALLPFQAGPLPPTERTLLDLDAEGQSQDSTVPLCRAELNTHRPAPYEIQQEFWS
Series [4] deals with Mast/stem cell growth factor receptor Kit (Homo sapiens, UniProt P10721). Kind of series: Inhibition of Kit (unknown origin) by FRET method.
The target in series [5] is Serine/threonine-protein kinase mTOR (Homo sapiens) (UniProt P42345). The experiment in a line: Inhibition of mTOR (unknown origin) at 1 uM by FRET method. Summed up:
(§3)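 Single-point screen at 1 uM against a panel of 58 representative kinases. Readout was labeled-peptide phosphorylation by FRET (Z′-LYTE), using the vendor's protocols.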

Series [6] addresses Mitogen-activated protein kinase 10 (Homo sapiens, UniProt P53779). Kind of series: Inhibition of JNK3 (unknown origin) by FRET method. Summed up: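 JNK1, JNK2 and JNK3 IC50 values came from a 10-point dose–response enzymatic assay.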
Series [7] is described as follows: Tmax in mouse at 50 mg/kg, po. It counts as ADME, organism-based. The settings on record: in vivo. Summed up: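 Mice were dosed orally at 50 mg/kg as a methylcellulose suspension. Exposure was sampled over 0–6 h, and free brain concentration was determined at 6 h.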
In series [8] the target is Dual specificity mitogen-activated protein kinase kinase 7 (Homo sapiens, UniProt O14733). The experiment in a line: Inhibition of MKK7 (unknown origin) using KFMMpTPYVVTR substrate incubated for 1 hr measured by MpTPpYV probe-based fluorescence polarization assay.
Series [9] in a line: Half life in […] rat at 0.4 or 1 mg/kg, iv and 1 or 5 mg/kg, po. It counts as ADME, organism-based. The settings on record: in vivo. Summed up: (§4)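 Rat PK used iv dosing at 0.4 or 1 mg/kg in 60% PEG solution and po dosing at 1 or 5 mg/kg as an aqueous 1% methylcellulose suspension. Free clearance is CL/fu, where fu is the fraction unbound in plasma.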
Series [10] concerns the target c-Jun N-terminal kinase, JNK (Homo sapiens) (UniProt P45983+P53779+P45984). Kind of series: Inhibition of Myc CA-JNK (unknown origin) transfected in HEK293 cells assessed as reduction of phosphorylation of c-Jun at 10 uM incubated for 5 hrs measured by Western blot analysis. In kind it is cell-based. Summed up:
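HEK293 cells were transfected with constitutively active JNK 24 h before compound treatment. Cells were then exposed to compound for 5 h.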

For series [11], the target named is High affinity nerve growth factor receptor (Homo sapiens, UniProt P04629). Kind of series: Inhibition of TrkA (unknown origin) at 1 uM by FRET method. Summed up:
as §3

The target of series [12] is Proto-oncogene tyrosine-protein kinase receptor Ret (Homo sapiens) (UniProt P07949). The experiment in a line: Inhibition of Ret (unknown origin) at 1 uM by FRET method. Summed up:
as §3

Series [13] has as its target Vascular endothelial growth factor receptor 2 (Homo sapiens) (UniProt P35968). The experiment in a line: Inhibition of KDR (unknown origin) at 1 uM by FRET method. Summed up:
as §1

Series [14] concerns the target Mitogen-activated protein kinase kinase kinase 11 (Homo sapiens, UniProt Q16584). Kind of series: Inhibition of MLK3 (unknown origin) by FRET method. Summed up: as §2
The target of series [15] is Serine/threonine-protein kinase MARK2 (Homo sapiens) (UniProt Q7KZI7). Kind of series: Inhibition of MARK2 (unknown origin) at 1 uM by FRET method. Summed up: as §1
Chain of Serine/threonine-protein kinase MARK2 (Homo sapiens) (Q7KZI7 whole entry): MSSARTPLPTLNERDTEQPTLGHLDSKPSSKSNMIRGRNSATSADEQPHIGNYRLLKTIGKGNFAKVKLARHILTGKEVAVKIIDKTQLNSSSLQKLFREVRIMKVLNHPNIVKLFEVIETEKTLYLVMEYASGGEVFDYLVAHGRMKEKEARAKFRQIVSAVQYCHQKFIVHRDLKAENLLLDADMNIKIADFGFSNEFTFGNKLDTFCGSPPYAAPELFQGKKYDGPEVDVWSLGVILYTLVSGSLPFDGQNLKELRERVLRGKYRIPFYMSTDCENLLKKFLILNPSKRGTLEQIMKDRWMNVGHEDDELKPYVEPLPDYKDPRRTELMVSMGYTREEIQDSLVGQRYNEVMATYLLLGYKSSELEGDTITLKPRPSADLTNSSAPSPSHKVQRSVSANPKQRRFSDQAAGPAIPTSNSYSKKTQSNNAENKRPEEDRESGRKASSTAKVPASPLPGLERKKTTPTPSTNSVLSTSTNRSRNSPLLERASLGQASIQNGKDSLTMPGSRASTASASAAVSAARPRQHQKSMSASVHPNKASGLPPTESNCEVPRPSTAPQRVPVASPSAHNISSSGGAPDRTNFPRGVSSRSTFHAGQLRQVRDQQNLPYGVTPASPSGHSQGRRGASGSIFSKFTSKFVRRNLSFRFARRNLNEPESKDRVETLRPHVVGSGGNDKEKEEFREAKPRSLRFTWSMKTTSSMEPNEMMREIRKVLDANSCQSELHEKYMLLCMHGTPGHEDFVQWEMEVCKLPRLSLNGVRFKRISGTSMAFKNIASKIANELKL
Series [16] deals with T1, Mitogen-activated protein kinase kinase kinase 12 (Homo sapiens) (UniProt Q12852).
T1 sequence (whole entry): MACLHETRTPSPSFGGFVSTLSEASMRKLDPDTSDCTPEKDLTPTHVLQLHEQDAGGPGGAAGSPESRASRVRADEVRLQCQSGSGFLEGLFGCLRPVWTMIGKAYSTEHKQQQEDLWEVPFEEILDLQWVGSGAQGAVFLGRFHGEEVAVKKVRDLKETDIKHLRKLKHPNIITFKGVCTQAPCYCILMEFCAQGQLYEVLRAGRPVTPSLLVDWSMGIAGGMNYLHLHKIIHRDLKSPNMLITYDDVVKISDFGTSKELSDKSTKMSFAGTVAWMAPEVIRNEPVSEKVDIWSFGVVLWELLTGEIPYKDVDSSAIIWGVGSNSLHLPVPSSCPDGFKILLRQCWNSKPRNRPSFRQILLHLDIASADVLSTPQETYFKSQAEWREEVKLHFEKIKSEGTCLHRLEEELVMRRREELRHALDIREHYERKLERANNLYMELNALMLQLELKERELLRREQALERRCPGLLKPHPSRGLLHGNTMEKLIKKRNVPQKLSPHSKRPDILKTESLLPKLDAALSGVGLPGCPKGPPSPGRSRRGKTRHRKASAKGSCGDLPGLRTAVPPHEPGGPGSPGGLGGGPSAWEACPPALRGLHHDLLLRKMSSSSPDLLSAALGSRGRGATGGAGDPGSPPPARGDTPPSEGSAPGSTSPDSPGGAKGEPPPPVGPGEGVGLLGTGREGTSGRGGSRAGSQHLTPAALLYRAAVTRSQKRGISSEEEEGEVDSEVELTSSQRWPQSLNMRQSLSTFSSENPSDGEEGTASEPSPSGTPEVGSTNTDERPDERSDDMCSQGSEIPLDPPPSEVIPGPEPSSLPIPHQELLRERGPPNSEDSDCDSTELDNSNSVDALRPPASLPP
The experiment in a line: Inhibition of Flag DLK (unknown origin) transfected in HEK293 cells assessed as reduction of phosphorylation of JNK at 0.1 to 10 uM incubated for 5 hrs measured by Western blot analysis. In kind it is cell-based. Summed up:
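HEK293 cells were transfected with Flag-tagged DLK, with kinase-dead DLK K152A as comparator, 24 h before compound addition. Cells were then exposed to compound for 5 h. Phospho-MKK4, phospho-MKK7, phospho-JNK and phospho-c-Jun were probed.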

Series [17] concerns the target Proto-oncogene tyrosine-protein kinase Src (Homo sapiens, UniProt P12931). The experiment in a line: Inhibition of Src (unknown origin) by FRET method. Summed up: as §2
In series [18] the target is Mitogen-activated protein kinase 3 (Homo sapiens) (UniProt P27361). Kind of series: Inhibition of ERK1 (unknown origin) at 1 uM by FRET method. Summed up: as §1
Chain of Mitogen-activated protein kinase 3 (Homo sapiens) (P27361 whole entry): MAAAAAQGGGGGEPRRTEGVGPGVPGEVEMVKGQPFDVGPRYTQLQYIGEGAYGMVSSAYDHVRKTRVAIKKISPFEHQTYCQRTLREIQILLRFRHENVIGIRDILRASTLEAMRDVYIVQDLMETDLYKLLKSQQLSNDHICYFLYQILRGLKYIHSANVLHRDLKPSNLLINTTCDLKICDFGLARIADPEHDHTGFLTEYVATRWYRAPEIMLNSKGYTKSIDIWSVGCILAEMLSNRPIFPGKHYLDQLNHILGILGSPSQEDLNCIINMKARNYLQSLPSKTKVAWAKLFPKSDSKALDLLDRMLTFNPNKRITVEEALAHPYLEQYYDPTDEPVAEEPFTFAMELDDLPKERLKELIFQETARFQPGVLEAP
The target of series [19] is T2, Mitogen-activated protein kinase kinase kinase 12 (Homo sapiens, UniProt Q12852).
T2 sequence (Q12852 whole entry): T1 sequence (whole entry)
Kind of series: Inhibition of Dox inducible human DLK transfected in HEK293 cells assessed as reduction in JNK phosphorylation incubated for 5.5 hrs measured by Hoechst 33342 staining based imaging analysis. It counts as cell-based.

A further series relates to Rattus norvegicus. The experiment in a line: Free clearance in […] rat at 0.4 or 1 mg/kg, iv and 1 or 5 mg/kg, po. In kind it is ADME, organism-based. Particulars: in vivo. Summed up:
as §4

The source made the active and inactive calls. The rule behind the calls is not given here.

Chain of Casein kinase II subunit alpha (Homo sapiens) (P68400 whole entry, looked up): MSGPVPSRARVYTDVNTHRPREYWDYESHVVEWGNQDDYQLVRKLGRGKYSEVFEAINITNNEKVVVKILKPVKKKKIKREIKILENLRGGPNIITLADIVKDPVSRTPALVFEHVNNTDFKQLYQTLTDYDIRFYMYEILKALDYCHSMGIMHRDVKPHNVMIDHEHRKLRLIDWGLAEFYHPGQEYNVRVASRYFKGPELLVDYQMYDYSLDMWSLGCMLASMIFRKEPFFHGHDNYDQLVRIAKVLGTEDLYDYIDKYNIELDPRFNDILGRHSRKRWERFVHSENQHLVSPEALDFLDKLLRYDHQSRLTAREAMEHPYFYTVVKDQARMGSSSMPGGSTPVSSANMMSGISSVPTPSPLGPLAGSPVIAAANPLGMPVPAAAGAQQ
Chain of Proto-oncogene tyrosine-protein kinase Src (P12931 2-536 limits assumed): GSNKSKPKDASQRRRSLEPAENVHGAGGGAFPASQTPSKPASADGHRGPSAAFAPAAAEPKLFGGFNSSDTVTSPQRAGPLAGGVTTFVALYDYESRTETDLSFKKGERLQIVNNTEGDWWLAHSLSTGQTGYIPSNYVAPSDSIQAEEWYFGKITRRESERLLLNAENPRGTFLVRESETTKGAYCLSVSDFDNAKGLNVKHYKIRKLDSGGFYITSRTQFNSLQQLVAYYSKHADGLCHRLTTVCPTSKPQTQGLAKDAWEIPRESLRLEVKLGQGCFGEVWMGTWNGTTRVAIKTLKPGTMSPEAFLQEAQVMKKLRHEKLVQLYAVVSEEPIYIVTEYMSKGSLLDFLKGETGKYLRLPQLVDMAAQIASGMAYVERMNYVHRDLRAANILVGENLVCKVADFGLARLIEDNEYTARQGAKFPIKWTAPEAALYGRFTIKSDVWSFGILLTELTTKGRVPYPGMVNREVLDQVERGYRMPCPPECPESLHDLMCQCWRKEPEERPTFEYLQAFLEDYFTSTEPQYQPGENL
Chain of Mitogen-activated protein kinase kinase kinase 11 (Q16584 whole entry): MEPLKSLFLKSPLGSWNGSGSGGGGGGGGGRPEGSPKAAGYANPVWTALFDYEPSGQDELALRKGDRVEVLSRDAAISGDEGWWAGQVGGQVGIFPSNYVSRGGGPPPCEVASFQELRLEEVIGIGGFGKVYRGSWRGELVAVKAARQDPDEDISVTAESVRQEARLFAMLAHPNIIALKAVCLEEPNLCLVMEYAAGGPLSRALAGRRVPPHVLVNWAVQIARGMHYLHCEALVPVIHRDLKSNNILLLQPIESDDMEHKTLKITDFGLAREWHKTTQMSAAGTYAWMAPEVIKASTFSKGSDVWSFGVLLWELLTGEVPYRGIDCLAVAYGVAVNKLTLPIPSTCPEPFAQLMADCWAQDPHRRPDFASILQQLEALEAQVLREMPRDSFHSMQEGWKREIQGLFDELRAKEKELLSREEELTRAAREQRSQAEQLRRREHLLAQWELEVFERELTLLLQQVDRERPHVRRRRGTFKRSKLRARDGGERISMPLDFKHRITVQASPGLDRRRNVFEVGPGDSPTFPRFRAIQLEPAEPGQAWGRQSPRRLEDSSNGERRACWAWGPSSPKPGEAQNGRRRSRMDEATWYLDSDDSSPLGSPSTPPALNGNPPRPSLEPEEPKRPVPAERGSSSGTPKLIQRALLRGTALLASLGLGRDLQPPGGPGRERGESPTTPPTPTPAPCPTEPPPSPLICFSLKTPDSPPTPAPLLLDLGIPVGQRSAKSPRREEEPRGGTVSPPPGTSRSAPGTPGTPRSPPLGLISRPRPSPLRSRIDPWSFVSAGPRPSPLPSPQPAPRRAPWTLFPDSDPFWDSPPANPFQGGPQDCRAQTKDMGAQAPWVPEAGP
Chain of High affinity nerve growth factor receptor (P04629 33-796 limits assumed): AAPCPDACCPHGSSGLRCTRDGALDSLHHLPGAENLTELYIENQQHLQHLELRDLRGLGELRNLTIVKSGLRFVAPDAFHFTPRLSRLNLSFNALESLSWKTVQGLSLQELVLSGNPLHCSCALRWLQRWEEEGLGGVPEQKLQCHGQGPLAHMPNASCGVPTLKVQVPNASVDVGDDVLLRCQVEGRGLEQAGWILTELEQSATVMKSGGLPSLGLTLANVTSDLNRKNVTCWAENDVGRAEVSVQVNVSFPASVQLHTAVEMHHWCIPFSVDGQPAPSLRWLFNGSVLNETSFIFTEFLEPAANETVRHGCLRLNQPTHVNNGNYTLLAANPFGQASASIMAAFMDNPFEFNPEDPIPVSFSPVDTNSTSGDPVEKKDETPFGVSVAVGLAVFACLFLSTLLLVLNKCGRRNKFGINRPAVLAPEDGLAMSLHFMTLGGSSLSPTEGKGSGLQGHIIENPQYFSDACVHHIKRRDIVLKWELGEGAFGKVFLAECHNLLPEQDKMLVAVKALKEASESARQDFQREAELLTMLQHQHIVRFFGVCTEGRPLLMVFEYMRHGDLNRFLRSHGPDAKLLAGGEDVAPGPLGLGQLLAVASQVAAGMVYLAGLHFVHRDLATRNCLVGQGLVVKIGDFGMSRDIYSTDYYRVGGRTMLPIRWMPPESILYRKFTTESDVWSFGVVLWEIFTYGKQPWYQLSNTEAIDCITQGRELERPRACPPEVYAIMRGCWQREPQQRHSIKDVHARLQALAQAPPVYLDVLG

Consider `N#Cc1ccnc(Nc2cc(C3CCN(C4COC4)CC3)n(C3CCCC3)n2)c1`, for which the inhibition (as a rule, the change of the read-out against control, counted positive when it falls) is 13.5% in [1]; 1.3% in series [2]; 9.2% in series [5]; 63.3% in [11]; 29.6% in series [12]; 5.2% in series [13]. Besides, the inhibition was 3% in series [15] and 0.6% in [18]. Also, the IC50 (commonly the concentration that gives 50% inhibition) was more than 10000 nM in series [3]; 534 nM in series [4]; 2100 nM in series [6]; more than 5000 nM in series [8]; more than 10000 nM in series [14]; 1010 nM in series [17]. Besides, the IC50 in series [19] was 536 nM. Moreover, the Tmax (usually the time at which the peak concentration occurs) in [7] is 15 min. In [9], the half-life (as a rule, the time in which the quantity being followed falls by half) was 102 min. In addition, the inhibition result in [10] was “inactive”. In addition, the inhibition result in series [16] is “Active”. This compound had a CL free in the series on Rattus norvegicus of 327 mL/min/kg.
